Consider eight compounds from PubChem BioAssay AID624013 (Broad Institute, 2012).

“And” between values parts separate entries of the source, which are not always exact repeats. Equal entries are not always repeated. The source made the active and inactive calls.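 The calls were made as follows: active = compounds whose fitted growth inhibition curve reaches half effect at or below twice the top tested dose; inconclusive = flat inhibition between 30 and 70 percent, or poor fit; inactive = the rest.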

By AC50 is commonly meant the concentration giving half of the maximal activity seen.

One test deals with Candida glabrata growth, glucose medium, OD600, 48 h. In words: glucose-fed Candida glabrata growth inhibitors – glucose medium, plate reader, dry powder, set 4, dose response (AID 624013).
Conditions: not given
The method, boiled down:
(§1)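 System: Candida glabrata yeast cells, whole organism / Control set: amphotericin B 10 µM, positive / Signal: optical density at 600 nm (absorbance) / Buffer or medium: CSM-glucose medium / Schedule: compound exposure 48 h at 30 °C, static, humidified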
For the compound `CC1/C=C/C=C\C=C\C=C\C=C\C=C\C=C\C(O[C@H]2OC(C)C(O)C(N)C2O)CC2OC(O)(CC(O)CC(O)C(O)CCC(O)CC(O)CC(=O)OC(C)C(C)C1O)CC(O)C2C(=O)O` (stereo partly drawn), the AC50 was 2.12 µM.

Test system in another test: not listed separately
The test is described as above. The following applies: Candida glabrata growth, glucose medium, OD600, 48 h; at 3 µM (top of the series). The method, boiled down: as §1
Regarding `CCOC(=O)N1C(=O)C2(CCCCC2)N(c2ccc(C)cc2)C1=S`, the activity change, negative = inhibition was -13.3% (inactive) and -16.5% (inactive).
On the same count and under the same terms, the figure for `CCOC(=O)N1C(=O)C2(CCCCC2)N(c2cccc(C)c2)C1=S` is -14.7% (inactive).
For the compound `C/C=C/[C@@H]1[C@H]2C[C@@H](C)CC[C@@H]2C(C)=C[C@H]1C(=O)c1c(O)c(-c2ccc(O)cc2)c[nH]c1=O`, the activity change, negative = inhibition was -2.31% (inactive).
Take `CCOC(=O)N1C(=O)C2(CCCCC2)N(c2ccc(C#N)cc2)C1=S`: the activity change, negative = inhibition is -17% (inactive).
The same measure, in the same setting: the figure for `CCOC(=O)N1C(=O)C2(CCCCC2)N(c2ccc(F)cc2)C1=S` is -16.3% (inactive).
With `CCOC(=O)N1C(=O)C2(CCCCC2)N(c2ccccc2)C1=S`, the activity change, negative = inhibition is -11.8% (inactive).
Still for that read-out and setting: the figure for `CCOC(=O)N1C(=O)C2(CCCCC2)N(c2ccc(Cl)cc2)C1=S` is -19.6% (inactive).
